Measurements: ChEMBL document CHEMBL4017537, “Discovery of a Potent and Specific M. tuberculosis Leucyl-tRNA Synthetase Inhibitor: (S)-3-(Aminomethyl)-4-chloro-7-(2-hydroxyethoxy)benzo[c][1,2]oxaborol-1(3H)-ol (GSK656)” (J Med Chem, 2017)
Converted amounts (≈) assume the structure as drawn.

Legend:
Leucine--tRNA ligase = biological target: T1, Leucine--tRNA ligase (Mycobacterium tuberculosis (strain ATCC 25618 / H37Rv), UniProt P9WFV1); test: Inhibition of Mycobacterium tuberculosis H37Rv N-terminal 6His-tagged LeuRS expressed in Escherichia coli BL21(DE3) assessed as L-[14C]leucine incorporation in to Escherichia coli tRNA after 20 mins by liquid scintillation counting analysis
T1 sequence (P9WFV1 whole entry): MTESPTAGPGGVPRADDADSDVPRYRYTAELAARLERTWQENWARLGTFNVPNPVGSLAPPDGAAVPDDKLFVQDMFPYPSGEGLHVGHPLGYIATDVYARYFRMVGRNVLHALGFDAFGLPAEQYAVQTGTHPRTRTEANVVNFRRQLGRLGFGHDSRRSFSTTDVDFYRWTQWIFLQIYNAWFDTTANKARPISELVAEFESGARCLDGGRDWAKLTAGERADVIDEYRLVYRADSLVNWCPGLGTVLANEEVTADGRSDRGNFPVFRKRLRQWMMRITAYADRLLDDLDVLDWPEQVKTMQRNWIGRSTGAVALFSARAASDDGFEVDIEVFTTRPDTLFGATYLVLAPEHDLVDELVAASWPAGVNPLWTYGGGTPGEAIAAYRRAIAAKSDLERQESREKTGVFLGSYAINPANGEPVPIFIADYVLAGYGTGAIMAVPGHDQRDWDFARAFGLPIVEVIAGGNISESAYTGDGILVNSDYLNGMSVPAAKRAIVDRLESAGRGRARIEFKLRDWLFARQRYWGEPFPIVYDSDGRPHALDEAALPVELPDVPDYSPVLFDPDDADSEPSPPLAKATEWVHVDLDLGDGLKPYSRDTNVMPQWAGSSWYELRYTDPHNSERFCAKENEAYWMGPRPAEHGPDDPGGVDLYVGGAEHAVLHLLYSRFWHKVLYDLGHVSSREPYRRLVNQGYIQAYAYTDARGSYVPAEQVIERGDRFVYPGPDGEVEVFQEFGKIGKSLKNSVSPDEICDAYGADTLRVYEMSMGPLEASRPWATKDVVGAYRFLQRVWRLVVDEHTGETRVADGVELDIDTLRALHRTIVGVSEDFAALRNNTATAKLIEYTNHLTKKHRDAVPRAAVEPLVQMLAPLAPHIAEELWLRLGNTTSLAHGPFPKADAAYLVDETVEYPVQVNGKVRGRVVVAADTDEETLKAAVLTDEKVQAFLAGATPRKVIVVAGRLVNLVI
Procedure, shortened: (§1)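 N-terminal His6-tagged LeuRS expressed in E. coli BL21(DE3), codon-optimized. 50 mM HEPES-KOH pH 8.0, 30 mM MgCl2, 30 mM KCl, 13 μM L-[14C]leucine, 15 μM tRNA (E. coli total; brewer's yeast for human cytoplasmic enzyme), 0.02% BSA, 1 mM DTT, 30 °C. Inhibitor preincubated 20 min, started with 4 mM ATP, TCA-quenched after 7 min, filtered, scintillation counted; four-parameter logistic IC50.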

[1] = tested on: Mycobacterium tuberculosis; test: Antimicrobial activity against Mycobacterium tuberculosis H37Rv; type: functional
[2] = biological target: T2, Leucine--tRNA ligase, cytoplasmic (Homo sapiens, UniProt Q9P2J5); test: Inhibition of human N-terminal 6His-tagged cytoplasmic LeuRS expressed in Escherichia coli BL21(DE3) assessed as […] after 20 mins by liquid scintillation counting analysis
T2 sequence (Q9P2J5 whole entry): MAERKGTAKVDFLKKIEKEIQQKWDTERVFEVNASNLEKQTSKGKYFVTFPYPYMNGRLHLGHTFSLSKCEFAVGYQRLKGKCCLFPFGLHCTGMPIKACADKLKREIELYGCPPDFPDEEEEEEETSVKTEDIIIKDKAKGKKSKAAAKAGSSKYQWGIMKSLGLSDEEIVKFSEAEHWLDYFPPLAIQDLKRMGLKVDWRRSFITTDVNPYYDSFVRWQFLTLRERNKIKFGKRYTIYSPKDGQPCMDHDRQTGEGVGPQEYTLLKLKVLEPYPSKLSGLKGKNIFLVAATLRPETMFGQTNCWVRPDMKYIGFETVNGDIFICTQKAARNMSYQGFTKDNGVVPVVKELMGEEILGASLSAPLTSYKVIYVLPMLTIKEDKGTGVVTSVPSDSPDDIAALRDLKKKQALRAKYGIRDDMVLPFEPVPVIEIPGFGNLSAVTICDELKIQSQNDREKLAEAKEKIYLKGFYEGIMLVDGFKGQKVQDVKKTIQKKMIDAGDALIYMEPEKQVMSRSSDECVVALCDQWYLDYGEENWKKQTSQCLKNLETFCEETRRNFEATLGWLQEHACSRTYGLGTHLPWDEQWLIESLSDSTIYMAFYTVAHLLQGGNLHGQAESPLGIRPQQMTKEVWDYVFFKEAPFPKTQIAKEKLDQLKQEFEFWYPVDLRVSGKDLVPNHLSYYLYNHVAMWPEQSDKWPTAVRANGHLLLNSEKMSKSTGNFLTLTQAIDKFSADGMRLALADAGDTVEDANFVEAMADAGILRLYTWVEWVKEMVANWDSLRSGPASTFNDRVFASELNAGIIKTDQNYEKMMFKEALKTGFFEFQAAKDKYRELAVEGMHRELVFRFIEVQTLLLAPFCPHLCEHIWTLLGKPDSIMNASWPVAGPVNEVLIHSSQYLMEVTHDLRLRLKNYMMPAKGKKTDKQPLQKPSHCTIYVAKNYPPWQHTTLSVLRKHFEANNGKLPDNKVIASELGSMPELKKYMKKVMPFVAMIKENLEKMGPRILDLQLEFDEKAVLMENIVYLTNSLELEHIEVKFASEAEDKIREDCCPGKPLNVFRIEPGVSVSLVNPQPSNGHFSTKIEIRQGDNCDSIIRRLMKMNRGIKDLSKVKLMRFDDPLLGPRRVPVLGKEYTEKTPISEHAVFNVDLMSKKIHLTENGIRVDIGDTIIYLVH

[3] = biological target: T2, Leucine--tRNA ligase, cytoplasmic; test: Inhibition of cytoplasmic LeuRS in human HepG2 cells assessed as reduction in protein synthesis preincubated for 48 hrs followed by L-[14C]leucine addition measured after 3 hrs by liquid scintillation counting analysis; type: cell-based
Procedure, shortened: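 HepG2 cells in DMEM/10% FCS, 3000 cells/well, exposed to compound dilutions (0.5% DMSO final) for 48 h at 37 °C. Medium then replaced with fresh medium containing 0.5 μCi L-[14C]leucine and the same compound levels for 3 h. Cells trypsinised, precipitated in ice-cold 20% TCA, filtered, washed, scintillation counted; curve-fit EC50; mean of at least duplicates.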

cytoplasmic LeuRS = test: Selectivity index, ratio of EC50 for inhibition of cytoplasmic LeuRS in HepG2 cells assessed as reduction in protein synthesis to MIC for Mycobacterium tuberculosis H37Rv; type: toxicity, cell-based; settings: human, read-out: Selectivity Index
Procedure, shortened: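 Ratio of HepG2 protein-synthesis EC50 to MIC against M. tuberculosis H37Rv.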

HepG2 = test: Cytotoxicity against human HepG2 cells assessed as reduction in cell viability after 48 hrs by CellTiter-Glo assay; type: cell-based; settings: HepG2, 48 h
Procedure, shortened: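 HepG2 cells seeded at 10 000/well in EMEM with 5% FCS and 2 mM glutamine. After 24 h, ten 1:2 serial compound dilutions (0.5% DMSO final) added in duplicate for 48 h. Read-out by CellTiter-Glo luminescence per table footnote; the method text also describes resazurin fluorescence (ex 515/em 590 nm). Sigmoidal variable-slope fit.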

[4] = biological target: T3, Leucine--tRNA ligase, mitochondrial (Homo sapiens, UniProt Q15031); test: Inhibition of human N-terminal 6His-tagged mitochondrial LeuRS expressed in Escherichia coli BL21(DE3) assessed as L-[14C]leucine incorporation in to Escherichia coli tRNA after 20 mins by liquid scintillation counting analysis; procedure, shortened: as §1
T3 sequence (Q15031 whole entry): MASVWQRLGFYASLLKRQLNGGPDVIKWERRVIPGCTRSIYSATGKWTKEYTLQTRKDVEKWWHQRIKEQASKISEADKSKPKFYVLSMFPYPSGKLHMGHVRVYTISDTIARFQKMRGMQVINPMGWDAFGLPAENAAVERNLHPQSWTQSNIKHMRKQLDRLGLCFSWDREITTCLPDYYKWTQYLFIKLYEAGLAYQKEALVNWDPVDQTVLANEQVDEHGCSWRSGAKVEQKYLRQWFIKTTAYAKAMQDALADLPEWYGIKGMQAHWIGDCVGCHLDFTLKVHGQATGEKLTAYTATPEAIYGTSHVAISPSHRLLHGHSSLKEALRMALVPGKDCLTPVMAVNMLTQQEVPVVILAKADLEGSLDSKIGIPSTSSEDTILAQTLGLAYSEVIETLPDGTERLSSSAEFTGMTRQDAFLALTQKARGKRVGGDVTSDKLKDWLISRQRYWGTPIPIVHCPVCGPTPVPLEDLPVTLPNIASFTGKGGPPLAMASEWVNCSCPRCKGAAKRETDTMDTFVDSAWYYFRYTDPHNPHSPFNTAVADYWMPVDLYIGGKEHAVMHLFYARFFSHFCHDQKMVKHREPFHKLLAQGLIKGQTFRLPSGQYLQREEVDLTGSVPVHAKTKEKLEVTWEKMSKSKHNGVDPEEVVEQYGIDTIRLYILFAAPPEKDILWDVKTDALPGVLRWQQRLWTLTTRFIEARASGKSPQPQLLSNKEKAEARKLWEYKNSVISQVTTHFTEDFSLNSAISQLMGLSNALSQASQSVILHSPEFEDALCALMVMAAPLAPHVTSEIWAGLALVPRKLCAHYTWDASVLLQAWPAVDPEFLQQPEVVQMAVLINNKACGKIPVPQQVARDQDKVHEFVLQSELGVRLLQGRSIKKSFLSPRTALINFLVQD

Structure (SMILES) | IC50 (Leucine--tRNA ligase) | MIC [1] | further results
NCC1OB(O)c2c(OCC(F)F)ccc(Cl)c21 (racemic) | 290 nM | 0.3 µM (≈ 0.0832 µg/mL) | 
CCOc1cccc2c1B(O)O[C@@H]2CN |  | 0.6 µM (≈ 0.124 µg/mL) | 
CCCOc1ccc(Br)c2c1B(O)O[C@@H]2CN | 240 nM | 0.38 µM (≈ 0.114 µg/mL) | 
NC[C@H]1OB(O)c2c(OCCCO)ccc(Cl)c21 | 470 nM | 0.14 µM (≈ 0.038 µg/mL) | 
NCC1OB(O)c2c(OCCc3ccccc3)ccc(Br)c21 (racemic) | 470 nM | > 5 µM | 
NC[C@H]1OB(O)c2c3c(cc(Br)c21)OCCO3 | 120 nM | 0.03 µM (≈ 0.009 µg/mL) | IC50 [2]: 118000 nM; EC50 [3]: 39500 nM; selectivity ratio (cytoplasmic LeuRS): 1320; EC50 (HepG2): 43200 nM
NCC1OB(O)c2c(OCc3ccccc3)ccc(Br)c21 (racemic) | 440 nM | 5 µM (≈ 1.74 µg/mL) | 
NC[C@H]1OB(O)c2c(OCCO)ccc(Br)c21 | 120 nM | 0.08 µM (≈ 0.0242 µg/mL) | IC50 [2]: 118000 nM; EC50 [3]: 116000 nM; IC50 [4]: > 300000 nM; selectivity ratio (cytoplasmic LeuRS): 1450; EC50 (HepG2): 292000 nM
NC[C@@H]1OB(O)c2c(OCCO)ccc(Br)c21 | 14200 nM | 10 µM (≈ 3.02 µg/mL) | 
NCC1OB(O)c2c(Oc3ccc(Br)cc3)ccc(Br)c21 (racemic) | 690 nM | > 5 µM | 
NCC1OB(O)c2c(OCCc3ccccc3)ccc(Cl)c21 (racemic) | 720 nM | 5 µM (≈ 1.59 µg/mL) | 
NCC1OB(O)c2c(OCc3ccccc3)ccc(Cl)c21 (racemic) | 320 nM | 5 µM (≈ 1.52 µg/mL) | 
NC[C@@H]1OB(O)c2c3c(cc(Cl)c21)OCCO3 | 12600 nM | 80 µM (≈ 20.4 µg/mL) | 
CCOc1cc(Br)c2c(c1)B(O)OC2CN (racemic) | 260 nM | 3.75 µM (≈ 1.07 µg/mL) | 
NCC1OB(O)c2c(Oc3ccccc3)ccc(Cl)c21 (racemic) | 340 nM | 5 µM (≈ 1.45 µg/mL) | 
NCC1OB(O)c2cc(OCCO)cc(Cl)c21 (racemic) | 1110 nM | > 5 µM | 
CCCOc1ccc(Cl)c2c1B(O)O[C@@H]2CN | 310 nM | 0.16 µM (≈ 0.0409 µg/mL) | 
CCOc1ccc(Cl)c2c1B(O)O[C@@H]2CN | 56 nM | 0.1 µM (≈ 0.0241 µg/mL) | EC50 [3]: 19600 nM; IC50 [4]: > 300000 nM; selectivity ratio (cytoplasmic LeuRS): 196; EC50 (HepG2): 65800 nM
COc1ccc(Cl)c2c1B(O)O[C@@H]2CN | 150 nM | 0.1 µM (≈ 0.0227 µg/mL) | IC50 [2]: 260000 nM; EC50 [3]: 105000 nM; IC50 [4]: > 300000 nM; selectivity ratio (cytoplasmic LeuRS): 1050; EC50 (HepG2): 327000 nM
NCC1OB(O)c2c3c(cc(Br)c21)OCCO3 (racemic) | 92 nM | 0.5 µM (≈ 0.15 µg/mL) | 

Structure (SMILES) | IC50 (Leucine--tRNA ligase) | MIC [1] | further results
CCCCOc1ccc(Cl)c2c1B(O)O[C@@H]2CN | 270 nM | 0.6 µM (≈ 0.162 µg/mL) | 
CCCOc1cc(Br)c2c(c1)B(O)OC2CN (racemic) | 370 nM | 0.6 µM (≈ 0.18 µg/mL) | 
NCC1OB(O)c2cc(OCCO)cc(Br)c21 (racemic) | 890 nM | > 5 µM | 
NCC1OB(O)c2c(OCCO)ccc(Br)c21 (racemic) | 150 nM | 0.16 µM (≈ 0.0483 µg/mL) | 
NCC1OB(O)c2c3c(cc(Br)c21)OCO3 (racemic) | 610 nM | > 5 µM | 
NCC1OB(O)c2c(OCCO)ccc(Cl)c21 (racemic) | 240 nM | 0.63 µM (≈ 0.162 µg/mL) | 
NCC1OB(O)c2cc(OCCCO)cc(Cl)c21 (racemic) | 440 nM | > 5 µM | 
NC[C@@H]1OB(O)c2c(OCCO)ccc(Cl)c21 | 10000 nM | 5 µM (≈ 1.29 µg/mL) | 
CCCCOc1ccc(Br)c2c1B(O)O[C@@H]2CN | 200 nM | 0.45 µM (≈ 0.141 µg/mL) | 
NCC1OB(O)c2c(OCC(F)F)ccc(Br)c21 (racemic) | 240 nM | 0.31 µM (≈ 0.0998 µg/mL) | 
NCC1OB(O)c2c3c(cc(Cl)c21)OCCO3 (racemic) | 130 nM | 0.31 µM (≈ 0.0792 µg/mL) | 
NCC1OB(O)c2c(OCCF)ccc(Br)c21 (racemic) | 260 nM | 0.2 µM (≈ 0.0608 µg/mL) | 
CCCOc1cc(Cl)c2c(c1)B(O)OC2CN (racemic) | 250 nM | 1.3 µM (≈ 0.332 µg/mL) | 
NCC1OB(O)c2c(OCCF)ccc(Cl)c21 (racemic) | 76 nM | 0.2 µM (≈ 0.0519 µg/mL) | 
NCC1OB(O)c2c3c(cc(Cl)c21)OCO3 (racemic) | 250 nM | > 5 µM | 
CCOc1cc(Cl)c2c(c1)B(O)OC2CN (racemic) | 630 nM | > 5 µM | 
NC[C@H]1OB(O)c2c(OCCCO)ccc(Br)c21 | 160 nM | 0.3 µM (≈ 0.0948 µg/mL) | 
NCC1OB(O)c2cc(OCCCO)cc(Br)c21 (racemic) | 370 nM | > 5 µM | 
NC[C@@H]1OB(O)c2c3c(cc(Br)c21)OCCO3 | 4200 nM | 40 µM (≈ 12 µg/mL) | 
CCOc1ccc(F)c2c1B(O)O[C@@H]2CN |  | 0.2 µM (≈ 0.045 µg/mL) | 
